Measurements: ChEMBL document CHEMBL4316597, “Design, Synthesis, and Biological Evaluation of Itaconic Acid Derivatives as Potential Anti-Influenza Agents” (J Med Chem, 2019)

How the values were obtained:
[1] = Selectivity ratio of CC50 for MDCK cells to EC50 for oseltamivir resistant-Influenza A virus A/TW/6663/09 (H1N1); assay type: toxicity; conditions: dog, read-out: Ratio CC50/EC50
How it was run: (§1)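 MDCK cells (2 × 10^4/well, E10, 16–24 h) infected at nine-fold TCID50 with compound for 72 h, 37 °C, 5% CO2. Cells were fixed in 4% paraformaldehyde and stained with crystal violet; EC50 is from Reed–Muench. For CC50, cells had compound alone for 72 h, then MTT 3 h, DMSO, A570, Reed–Muench. SI = CC50/EC50; three independent experiments.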

[2] = tested on: Influenza A virus; assay: Antiviral activity against oseltamivir resistant-Influenza A virus A/TW/7855/09 (H1N1) infected in MDCK cells after 72 hrs by crystal violet-staining based assay; assay type: functional, organism-based
How it was run: (§2)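 Cells seeded at 2 × 10^4/well in E10 (DMEM, 10% FBS), 16–24 h at 37 °C/5% CO2, washed with DPBS, then infected at nine-fold TCID50 with or without serial compound concentrations. Influenza is run in MDCK and enterovirus/rhinovirus in RD. Incubated 72 h, fixed in 4% paraformaldehyde, stained with 0.1% crystal violet, and read for cell density. EC50 = 50% CPE inhibition by Reed–Muench; mean ± S.D. of at least three runs.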

[3] = tested on: Influenza A virus; assay: Antiviral activity against oseltamivir resistant-Influenza A virus A/TW/6663/09 (H1N1) infected in MDCK cells after 72 hrs by crystal violet-staining based assay; assay type: functional, organism-based; how it was run: as §2
[4] = Selectivity ratio of CC50 for MDCK cells to EC50 for oseltamivir resistant-Influenza A virus A/TW/7855/09 (H1N1); assay type: toxicity; conditions: dog, read-out: Ratio CC50/EC50; how it was run: as §1

Compound: C=C(CC(=O)Nc1ccc(F)cc1F)C(=O)Nc1ccc(F)cc1F
- selectivity ratio [1]: 18
- EC50 [2]: 2.6 µM
- EC50 [3]: 4.83 µM
- selectivity ratio [4]: 33
